Reference: PMC11328607 (Journal of Enzyme Inhibition and Medicinal Chemistry, 2024)
Where “and” joins values, the source holds several entries; their conditions need not be identical. Identical values can stand only once. Like-named read-outs stand apart in the source and are kept apart here.

How the values were obtained:
[1] = tested on: normal human lung fibroblasts (Wi-38); test: MTT cytotoxicity assay on normal lung fibroblasts; type: cell-based; conditions: for IC50: read-out: Wi-38 IC50
human NSCLC A549 cells = test: MTT cytotoxicity assay on NSCLC cells; type: cell-based; conditions: for IC50: Mean ± SD, n = 3; for SI (ratio of IC50 for healthy and cancer cells): Wi-38 IC50 / A549 IC50; for fold more potent than cisplatin: A549 IC50 relative to cisplatin
Summary of the method: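 Human A549 and Wi-38 fibroblasts (ATCC) grown in DMEM with 10% FBS at 37 °C, 5% CO2. Wi-38 seeded at 5 x10^3 cells/well and given 24 h to attach; A549 run by the same MTT method. […] MTT 5 mg/ml added for 3 h at 37 °C, formazan dissolved in DMSO, A570 read. IC50 derived; SI = Wi-38 IC50/A549 IC50. Mean ± SD, n = 3.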

MMP-9 = MMP-9 (Homo sapiens, UniProt P14780); test: In vitro MMP-9 inhibition assay; type: biochemical
Summary of the method: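 Commercial MMP-9 inhibitor assay kit, run per the manufacturer's instructions. Test compounds were assayed at 0.5 µM alongside the broad-spectrum hydroxamate MMP inhibitor NNGH as reference. For selectivity, MMP-2 inhibition was measured with a colorimetric MMP-2 inhibitor screening kit at the same 0.5 µM, also per the manufacturer's instructions.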

[2] = molecular target: CaV3.2 (T-type) calcium channels (Homo sapiens, UniProt O95180); test: Whole cell patch-clamp T-type calcium channel block; type: cell-based; conditions: HEK-tsA201, read-out: Block of CaV3.2 (T-type) currents, percentage of inhibition, 10 μM; HEK tsA-201 cells; n = 3
Summary of the method: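 Human embryonic kidney tsA-201 (293T) cells transiently transfected to express CaV3.2 T-type channels, then recorded by whole-cell patch clamp. Each test compound applied at 10 µM and block of T-type calcium current measured.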

A549 cells = test: Combination studies with cisplatin; type: cell-based, human
[3] = DPPH radical scavenging assay; conditions: n = 3; for DPPH radical scavenging %: 12 h, dark
Summary of the method: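 Test compound dissolved in 1:1 water:DMSO (v/v), then mixed with an equal volume of 0.6 mM DPPH in absolute ethanol, giving final 500, 250, 125, 100, 62.5 and 31.25 µg/mL. Kept 12 h at room temperature in complete darkness. Absorbance read at 517 nm. Inhibition % taken from control (A0) versus compound (A1) absorbance, IC50 then calculated. Mean ± SD, n = 3.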

[4] = Homo sapiens, A549, 72 h, read-out: A549 IC50, MTT, 72 h

CaV3.2 (T-type) calcium channels, sequence (O95180 whole entry): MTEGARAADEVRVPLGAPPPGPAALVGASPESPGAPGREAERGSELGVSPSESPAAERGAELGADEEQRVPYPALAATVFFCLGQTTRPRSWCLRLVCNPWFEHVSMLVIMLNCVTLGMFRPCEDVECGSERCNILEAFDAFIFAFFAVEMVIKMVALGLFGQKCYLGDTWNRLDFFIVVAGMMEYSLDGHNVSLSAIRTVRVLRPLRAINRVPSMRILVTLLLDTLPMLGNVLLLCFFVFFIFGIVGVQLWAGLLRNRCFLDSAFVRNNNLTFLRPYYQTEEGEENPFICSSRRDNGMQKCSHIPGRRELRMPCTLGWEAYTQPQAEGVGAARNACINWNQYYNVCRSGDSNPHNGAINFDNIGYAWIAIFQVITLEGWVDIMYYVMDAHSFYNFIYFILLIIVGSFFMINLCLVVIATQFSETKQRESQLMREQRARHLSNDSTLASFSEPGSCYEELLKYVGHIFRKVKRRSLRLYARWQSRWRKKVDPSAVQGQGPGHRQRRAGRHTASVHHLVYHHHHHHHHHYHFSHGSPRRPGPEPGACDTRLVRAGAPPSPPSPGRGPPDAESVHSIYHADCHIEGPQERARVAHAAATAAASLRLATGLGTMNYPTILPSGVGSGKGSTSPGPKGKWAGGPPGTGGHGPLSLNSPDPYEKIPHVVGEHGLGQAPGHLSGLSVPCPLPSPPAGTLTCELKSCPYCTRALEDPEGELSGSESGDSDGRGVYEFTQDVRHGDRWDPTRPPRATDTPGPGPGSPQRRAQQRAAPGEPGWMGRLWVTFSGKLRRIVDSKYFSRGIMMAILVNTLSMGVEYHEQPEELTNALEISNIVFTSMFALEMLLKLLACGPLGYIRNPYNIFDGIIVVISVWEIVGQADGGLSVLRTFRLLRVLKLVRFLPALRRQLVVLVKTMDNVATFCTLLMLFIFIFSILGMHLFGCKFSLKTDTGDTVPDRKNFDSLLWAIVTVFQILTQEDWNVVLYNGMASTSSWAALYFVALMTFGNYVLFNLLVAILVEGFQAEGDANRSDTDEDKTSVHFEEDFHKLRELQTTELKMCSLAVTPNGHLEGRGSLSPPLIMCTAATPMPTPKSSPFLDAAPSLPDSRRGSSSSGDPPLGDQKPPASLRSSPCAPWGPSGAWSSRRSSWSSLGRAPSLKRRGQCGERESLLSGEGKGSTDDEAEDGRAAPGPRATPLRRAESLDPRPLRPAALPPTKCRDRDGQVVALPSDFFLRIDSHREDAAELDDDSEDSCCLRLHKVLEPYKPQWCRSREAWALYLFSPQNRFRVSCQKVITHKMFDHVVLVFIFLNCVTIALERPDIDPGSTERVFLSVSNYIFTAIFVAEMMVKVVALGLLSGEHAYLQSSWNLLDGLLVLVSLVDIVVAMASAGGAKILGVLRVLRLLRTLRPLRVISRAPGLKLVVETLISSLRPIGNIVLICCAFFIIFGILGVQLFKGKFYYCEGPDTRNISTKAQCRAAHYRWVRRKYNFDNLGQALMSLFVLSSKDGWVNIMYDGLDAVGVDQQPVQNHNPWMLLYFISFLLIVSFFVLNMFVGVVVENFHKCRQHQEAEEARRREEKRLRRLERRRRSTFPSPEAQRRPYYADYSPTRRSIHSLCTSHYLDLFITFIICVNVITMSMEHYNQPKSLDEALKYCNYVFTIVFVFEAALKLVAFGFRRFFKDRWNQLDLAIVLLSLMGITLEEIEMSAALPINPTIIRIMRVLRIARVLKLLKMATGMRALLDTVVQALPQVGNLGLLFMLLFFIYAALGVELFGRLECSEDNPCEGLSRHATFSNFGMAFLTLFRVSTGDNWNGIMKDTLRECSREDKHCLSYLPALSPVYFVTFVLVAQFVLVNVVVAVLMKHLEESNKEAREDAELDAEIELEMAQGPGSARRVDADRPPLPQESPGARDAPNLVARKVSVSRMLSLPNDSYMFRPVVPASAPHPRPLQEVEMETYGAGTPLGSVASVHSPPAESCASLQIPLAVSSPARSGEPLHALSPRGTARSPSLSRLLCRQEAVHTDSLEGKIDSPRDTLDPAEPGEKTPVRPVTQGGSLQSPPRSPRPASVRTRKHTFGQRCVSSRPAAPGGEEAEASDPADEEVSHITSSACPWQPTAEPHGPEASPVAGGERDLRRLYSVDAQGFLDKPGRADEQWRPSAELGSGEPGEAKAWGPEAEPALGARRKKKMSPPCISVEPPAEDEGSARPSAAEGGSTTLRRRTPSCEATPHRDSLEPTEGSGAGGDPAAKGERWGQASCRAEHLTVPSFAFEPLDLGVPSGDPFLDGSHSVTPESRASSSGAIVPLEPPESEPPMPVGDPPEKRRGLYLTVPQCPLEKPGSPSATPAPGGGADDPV
MMP-9, sequence (P14780 94-707): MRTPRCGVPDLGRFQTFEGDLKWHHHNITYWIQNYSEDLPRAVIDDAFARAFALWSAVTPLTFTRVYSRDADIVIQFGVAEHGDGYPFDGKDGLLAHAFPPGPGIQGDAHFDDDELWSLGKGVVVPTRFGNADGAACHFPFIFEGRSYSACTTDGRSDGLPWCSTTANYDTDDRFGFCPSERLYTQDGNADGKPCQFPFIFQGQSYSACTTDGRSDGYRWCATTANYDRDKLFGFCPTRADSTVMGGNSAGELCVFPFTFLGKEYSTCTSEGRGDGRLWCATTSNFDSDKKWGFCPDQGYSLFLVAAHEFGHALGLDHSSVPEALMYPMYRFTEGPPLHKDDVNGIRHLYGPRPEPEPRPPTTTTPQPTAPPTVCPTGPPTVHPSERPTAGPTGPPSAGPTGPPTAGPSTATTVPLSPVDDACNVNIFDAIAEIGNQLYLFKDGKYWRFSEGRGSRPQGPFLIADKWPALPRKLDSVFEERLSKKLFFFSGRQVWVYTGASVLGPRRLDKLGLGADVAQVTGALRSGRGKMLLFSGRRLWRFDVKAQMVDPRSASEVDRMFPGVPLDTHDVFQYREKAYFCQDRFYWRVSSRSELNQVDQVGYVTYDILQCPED

inhibition at 10 µM [2] | Compound | IC50 ([1]; Homo sapiens, WI-38, 72 h) | Wi-38 EC100 (effective safe concentration at 100% cell viability) ([1]; MTT, 72 h, Mean ± SD, n = 3) | IC50 (human NSCLC A549 cells; [4]) | further results
– | O=C(C=Cc1cn(CC(=O)Nc2nc(-c3ccccc3)cs2)nn1)C=Cc1cn(CC(=O)Nc2nc(-c3ccccc3)cs2)nn1 [Compound 8, 2,2’-[(3-Oxopenta-1,4-diene-1,5-diyl)bis(1H-1,2,3-triazole-4,1-diyl)]bis(N-(4-phenylthiazol-2-yl)acetamide)] | 108 ± 3 nM | 38 ± 2 nM | 116 ± 1 nM | –
– | O=C(Cn1cc(C2CC(c3ccc(F)cc3)=NN2)nn1)Nc1nc(-c2ccccc2)cs1 (stereo not shown) [Compound 7d, 2-{4-[3–(4-Fluorophenyl)-4,5-dihydro-1H-pyrazol-5-yl]-1H-1,2,3-triazol-1-yl}-N-(4-phenylthiazol-2-yl)acetamide] | 1300 ± 31 nM | 108 ± 15 nM | 425 ± 17 nM | SI (ratio of IC50 for healthy and cancer cells) (human NSCLC A549 cells): 3.05
– | Cc1ccc(C2=NNC(c3cn(CC(=O)Nc4nc(-c5ccccc5)cs4)nn3)C2)cc1 (stereo not shown) [Compound 7c, 2-{4-[3-(p-tolyl)-4,5-dihydro-1H-pyrazol-5-yl]-1H-1,2,3-triazol-1-yl}-N-(4-phenylthiazol-2-yl)acetamide] | 230 ± 5 nM | 51 ± 7 nM | 200 ± 6 nM | SI (ratio of IC50 for healthy and cancer cells) (human NSCLC A549 cells): 1.15
– | COc1ccc(S(=O)(=O)N(CC(=O)NO)CC(C)C)cc1 [NNGH, reference compound] | – | – | – | MMP-9 % Inhibition (0.5 μM) (MMP-9; 0.5 μM, Mean ± SD, n = 2): 56.8 ± 0.8%; IC50 (MMP-9; read-out: MMP-9 IC50, Mean ± SD, n = 2): 350 ± 10 nM
– | N.N.[Cl][Pt][Cl] [Cisplatin, reference compound] | – | – | – | IC50 ([1]; MTT, 72 h, Mean ± SD, n = 3): 1330 ± 82 nM; IC50 (human NSCLC A549 cells; read-out: A549 IC50, MTT, 72 h): 586 ± 30 nM
– | [N-]=[N+]=NCC(=O)Nc1nc(-c2ccccc2)cs1 [Compound 3, 2-Azido-N-(4-phenylthiazol-2-yl)acetamide] | 1728 ± 3 nM | 429 nM and 429 ± 32 nM | 74.4 nM | fold more potent than cisplatin (human NSCLC A549 cells): ~8 fold; IC50 (human NSCLC A549 cells; read-out: A549 IC50, MTT, 72 h): 74 ± 4 nM
~60% | O=C(Cn1cc(C=CC(=O)c2ccc(F)cc2)nn1)Nc1nc(-c2ccccc2)cs1 [Compound 6d, 2-{4-[3–(4-Fluorophenyl)-3-oxoprop-1-en-1-yl]-1H-1,2,3-triazol-1-yl}-N-(4-phenylthiazol-2-yl)acetamide] | 255 ± 3 nM | 138 ± 9 nM | 21 ± 1 nM | IC50 (MMP-9): 90 ± 10 nM; selectivity to MMP-9 over MMP-2 (SI) (MMP-9; MMP-9 over MMP-2, 0.5 μM): 2.4; inhibition at 0.5 µM (MMP-9; read-out: MMP-9 % Inhibition (0.5 μM)): 96.2 ± 0.6%; fold more active than NNGH (MMP-9 IC50) (MMP-9; relative to NNGH): ~4 fold; lowering of combination IC50 compared to cisplatin as single agent (A549 cells; 6d combined with cisplatin): > 72.3% and > 72.32%; dose reduction index (DRI) for cisplatin (A549 cells; 6d with cisplatin at IC50 doses): 6.89 folds; combination index (CI) (A549 cells; 6d with cisplatin, CI < 1 synergistic): 0.69 ± 0.05 and 0.69; DPPH radical scavenging % ([3]; 250 µg/mL): 70.9 ± 6.6%; DPPH radical scavenging % ([3]; 500 µg/mL): 85.4 ± 7.9%; DPPH radical scavenging IC50 ([3]; Mean ± SD): 146.9 ± 22.54 µg/mL; fold more potent than cisplatin (human NSCLC A549 cells): 27 fold
– | CC(=O)C=Cc1cn(CC(=O)Nc2nc(-c3ccccc3)cs2)nn1 [Compound 6a, 2-[4–(3-Oxobut-1-en-1-yl)-1H-1,2,3-triazol-1-yl]-N-(4-phenylthiazol-2-yl)acetamide] | 1920 ± 212 nM | 460 nM and 460 ± 110 nM | 82 ± 5 nM | –
20% | O=Cc1cn(CC(=O)Nc2nc(-c3ccccc3)cs2)nn1 [Compound 5, 2–(4-Formyl-1H-1,2,3-triazol-1-yl)-N-(4-phenylthiazol-2-yl)acetamide] | 243 ± 14 nM | 78 ± 4 nM | 112 nM | –
~60% | O=C(Cn1cc(CO)nn1)Nc1nc(-c2ccccc2)cs1 [Compound 4, 2-[4-(Hydroxymethyl)-1H-1,2,3-triazol-1-yl]-N-(4-phenylthiazol-2-yl)acetamide] | 249 ± 2 nM | 58 ± 4 nM | 268 ± 2 nM | –
